The nature of data set [1]: Drug level in DMSO treated with (E)-3-Chloro-1-(3-(3,5,6-trimethylpyrazin-2-yl)acryloyl)-5,6-dihydropyridin-2(1H)-one at 5 mg up to 8 hrs in presence of methyl thioglycolate by 1H NMR analysis.
The test system of data set [2] is K562. Nature of the data set: Antiproliferative activity against human K562 cells after 72 hrs in presence of piperlongumine by MTT assay. The note with it: K562, 72 h. It is filed as functional, cell-based. In outline:
(§1)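 Cells grown in RPMI 1640 with 10% FBS in 96-well plates overnight, then exposed to test agents in triplicate for 72 h. MTT (5 mg/mL stock) added for the last 4 h, formazan dissolved in DMSO, absorbance read at 570 nm. Inhibition = (1 − OD treated/OD control) × 100%.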
(In general: Tetrazolium assays rely on reduction of a dye to a coloured formazan, in cell work by metabolically active cells.)

The test system of data set [3] is A549. Nature of the data set: Antiproliferative activity against human A549 cells after 72 hrs in presence of piperlongumine by MTT assay. Type of data set: functional, cell-based. The note with it: A549, 72 h. Summed up: as §1
The subject of data set [4] is U-87 MG. Nature of the data set: Antiproliferative activity against human U87MG cells after 72 hrs in presence of piperlongumine by MTT assay. It is filed as functional, cell-based, U-87MG ATCC. In outline:
as §1

Data set [5] relates to HCT-116. As to the kind of experiment: Antiproliferative activity against human HCT116 cells after 72 hrs in presence of piperlongumine by MTT assay. Type of data set: functional, cell-based. The note with it: HCT-116, 72 h. Summed up:
as §1

Data set [6] relates to A549. As to the kind of experiment: Antiproliferative activity against human A549 cells after 72 hrs by MTT assay. Type of data set: functional, cell-based. The conditions noted are these: A549, 72 h.
Data set [7] in a line: Aqueous solubility of compound by HPLC analysis. It is filed as physicochemical. The conditions noted are these: water. In outline: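 Compound shaken in pure water or 50 mM phosphate buffer pH 7.4 at 20 °C, then centrifuged. Supernatant assayed by C18 HPLC (acetonitrile–water 60/40, 1.0 mL/min, 254 nm). Triplicate.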
Data set [8] deals with HCT-116. As to the kind of experiment: Antiproliferative activity against human HCT116 cells after 72 hrs by MTT assay. The conditions noted are these: HCT-116, 72 h. Type of data set: functional, cell-based. In outline: as §1
Data set [9] can be described thus: Solubility of compound in phosphate buffer at pH 7.4 after 8 hrs by HPLC analysis. It is filed as physicochemical. Summed up:
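Compound was shaken in 50 mM phosphate buffer (pH 7.4) at 20 °C, centrifuged, and the supernatant analysed by HPLC. Conditions were a C18 column, acetonitrile–water 60/40 (v/v) at 1.0 mL/min, with detection at 254 nm. Run in triplicate.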

Data set [10] deals with K562. Nature of the data set: Antiproliferative activity against human K562 cells after 72 hrs by MTT assay. Type of data set: functional, cell-based. The conditions noted are these: K562, 72 h. Summed up:
as §1

Data set [11] deals with U-87 MG. Nature of the data set: Antiproliferative activity against human U87MG cells after 72 hrs by MTT assay. Type of data set: functional, cell-based, U-87MG ATCC. In outline: as §1

Structures are written as SMILES. Values after ≈ are worked out from the molar mass of the structure shown.

For the compound `COC(=O)CSC1CCN(C(=O)/C=C/c2nc(C)c(C)nc2C)C(=O)C1Cl` (configuration not stated), the Drug metabolism entry in data set [1] was “Metabolite detected”.
`Cc1nc(C)c(C)nc1C` [LIGUSTRAZINE]: the IC50 in data set [2] was 5.09 µM; in data set [3], 15.2 µM; in data set [4], 16.1 µM; in data set [5], 8.17 µM.
Consider `Cc1nc(C)c(/C=C/C(=O)N2CCC=C(I)C2=O)nc1C`, for which the IC50 was determined as 3.19 µM in data set [6], 0.76 µM in [8], 0.64 µM in data set [10] and 7.26 µM in data set [11]. For the same compound, the concentration in solution in data set [7] (solubility) came to 14.5 µg/mL (≈ 36.5 µM). Further, in data set [9], the solubility at 8 h worked out at 49.9 µg/mL (≈ 125 µM).
On to `Cc1nc(C)c(/C=C/C(=O)N2CCC=C(Br)C2=O)nc1C`, for which the IC50 amounted to 2.48 µM in data set [6], 0.46 µM in data set [8], 0.48 µM in [10] and 4.28 µM in data set [11]. In data set [7], the concentration in solution (solubility) came to 20.2 µg/mL (≈ 57.6 µM). The compound also gave a solubility at 8 h in [9] of 67.3 µg/mL (≈ 192 µM).
Regarding `Cc1nc(C)c(/C=C/C(=O)N2CCC=CC2=O)nc1C`, the IC50 was found to be 4.86 µM in data set [6], 1.67 µM in data set [8], 1.13 µM in data set [10] and 8.73 µM in data set [11]. The solubility in data set [7] was 42.6 µg/mL (≈ 157 µM). For the same compound, the solubility at 8 h in [9] turned out to be 328 µg/mL (≈ 1210 µM).
With `Cc1nc(C)c(/C=C/C(=O)N2CCCCC2=O)nc1C`, the IC50 in data set [6], in [8], in data set [10] and in data set [11] was above 50 µM throughout.

Usually IC50 stands for the concentration that gives 50% inhibition. What is called solubility is the concentration that dissolves in the medium under given conditions.

The record behind these values is ChEMBL document CHEMBL4033788, “Novel Ligustrazine-Based Analogs of Piperlongumine Potently Suppress Proliferation and Metastasis of Colorectal Cancer Cells in Vitro and in Vivo” (J Med Chem, 2018).
